# Assay results as given in ChEMBL document CHEMBL1141264, “Cucurbitane-type triterpenoids from the fruits of Momordica charantia and their cancer chemopreventive effects” (J Nat Prod, 2007).
# How the values were obtained:
# [1] = Scavenging activity against NO generation in NOR1-induced cell culture; type: functional
# Procedure, shortened: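 Cultured-cell screen for scavenging of NO released by the NO donor NOR 1. Activity expressed as inhibitory ratio (IR) against NOR 1 action, with glycyrrhizin and carboxy-PTIO as reference compounds.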
# [2] = Cytotoxicity against human Raji cells assessed as cell viability at 1000 mol ratio/TPA relative to control; type: cell-based; conditions: read-out: Activity
# Procedure, shortened: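 Raji cells stimulated with TPA at 32 pmol (20 ng), taken as 100% positive control. Test compound added at mol ratio to TPA of 1000, 500, 100 or 10 (1000:1 = 32 nmol). EBV-EA induction expressed as % of positive control; Raji cell viability recorded as % at the 1000 ratio. IC50 as mol ratio to TPA inhibiting 50% of control.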
# Mus musculus [3] = species on record: Mus musculus; test: Inhibition of DMBA-induced carcinogenesis in mouse assessed as reduction in papilloma bearing mouse after 10 weeks; type: functional; design: scale not given: the % may be the effect or the level left
# Procedure, shortened: (§1)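 Mouse skin two-stage model, DMBA initiation and TPA promotion. Promotion with TPA 1.7 nmol; treated groups received 85 nmol test compound with each TPA application. Read-outs were % of mice bearing papillomas and mean papillomas per mouse, scored at 10 and 20 weeks. Papilloma numbers compared by Student's t-test.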
# Mus musculus [4] = species on record: Mus musculus; test: Inhibition of DMBA-induced carcinogenesis in mouse assessed as reduction in papilloma bearing mouse after 20 weeks; type: functional; design: scale not given: the % may be the effect or the level left; procedure, shortened: as §1
# Mus musculus [5] = species on record: Mus musculus; test: Inhibition of DMBA-induced carcinogenesis in mouse assessed as number of papillomas per mouse after 10 weeks; type: functional; procedure, shortened: as §1
# Mus musculus [6] = species on record: Mus musculus; test: Inhibition of DMBA-induced carcinogenesis in mouse assessed as number of papillomas per mouse after 20 weeks; type: functional; procedure, shortened: as §1
# Mus musculus [7] = test: Inhibition of peroxynitrite-induced carcinogenesis in po dosed mouse skin assessed as incidence of papilloma bearing mouse after 20 weeks; type: functional; design: scale not given: the % may be the effect or the level left
# Procedure, shortened: (§2)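 Mouse back shaved and initiated topically with peroxynitrite (PN) 390 nmol in 1 mM NaOH (0.1 mL). Test compound given orally at 0.0025% in drinking water from 1 week before to 1 week after initiation. From 1 week after initiation, TPA (1 μg, 1.7 nmol) in acetone applied twice weekly. 15 mice per group. Papilloma incidence and papillomas per mouse recorded weekly for 20 weeks; papillomas counted once about 1 mm × 1 mm. Student's t-test used.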
# Mus musculus [8] = test: Inhibition of peroxynitrite-induced carcinogenesis in po dosed mouse skin assessed as reduction in papilloma bearing animals after 20 weeks; type: functional; procedure, shortened: as §2
# Raji [9] = test: Inhibition of TPA-induced Epstein-Barr virus early antigen in Raji cells at 10 mol ratio/TPA relative to control; values are per cent of control; conditions: human gammaherpesvirus 4
# Raji [10] = test: Inhibition of TPA-induced Epstein-Barr virus early antigen in Raji cells at 500 mol ratio/TPA relative to control; values are per cent of control; conditions: human gammaherpesvirus 4
# Raji [11] = test: Inhibition of TPA-induced Epstein-Barr virus early antigen in Raji cells at 100 mol ratio/TPA relative to control; values are per cent of control; conditions: human gammaherpesvirus 4
# Raji [12] = test: Inhibition of TPA-induced Epstein-Barr virus early antigen in Raji cells at 1000 mol ratio/TPA relative to control; values are per cent of control; conditions: human gammaherpesvirus 4
compound,measurement,setting,value
CO[C@@H]1O[C@]23C=C[C@@H]4[C@@]1(CC[C@]1(C)[C@@H]([C@H](C)C/C=C/C(C)(C)OC)CC[C@@]41C)[C@@H]2CC[C@H](O)C3(C)C,inhibitory ratio (IR) against NOR 1 action,[1],1.9
same,viability at 1000 mol ratio/TPA,[2],70%
same,Activity,Mus musculus [3],33%
same,Activity,Mus musculus [4],80%
same,Activity,Mus musculus [5],2.1
same,Activity,Mus musculus [6],3.9
same,Activity,Mus musculus [7],80%
same,Activity,Mus musculus [8],4.5
same,"level, % of control",Raji [9],83.9%
same,"level, % of control",Raji [10],19%
same,"level, % of control",Raji [11],42.4%
same,"level, % of control",Raji [12],0%
